Data published in ChEMBL document CHEMBL1153527, “Discovery of a novel series of quinolone and naphthyridine derivatives as potential topoisomerase I inhibitors by scaffold modification” (J Med Chem, 2009).
≈ marks a conversion by molar mass, not a printed value. Calls of active or inactive are those of the source. The calls are words filed in the database; no cut-off is given here.

Tests used:
HT-29 [1] = test: Induction of apoptosis in human HT-29 cells assessed as increase in accumulation at sub-G1 phase at 1 uM after 48 hrs by flow cytometry; assay type: functional
Procedure, shortened: (§1)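 HT-29 cells were exposed to vehicle or 1, 5 or 10 μM compound for 6, 12, 24 or 48 h. Floating and attached cells were collected, fixed in 70% ethanol and treated with 0.1% Triton X-100. They were stained with PI at 50 μg/mL plus RNaseA at 50 μg/mL for 30 min at room temperature in the dark. FL2 DNA content was read on 10000 cells by flow cytometry. The sub-G1 fraction was taken as apoptotic.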

HT-29 [2] = test: Induction of apoptosis in human HT-29 cells assessed as decrease in accumulation at G0/G1 phase at 1 uM after 48 hrs by flow cytometry; assay type: functional, cell-based; procedure, shortened: as §1
SK-OV-3 [3] = test: Induction of apoptosis in human SKOV3 cells assessed as morphological changes at 0.25 ug/mL after 24 hrs by immunostaining; assay type: functional, cell-based
Procedure, shortened: (§2)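 SKOV3 and HT-29 cells were treated with 0.25 or 5 μg/mL for 24 h. Cell morphology was assessed by microscopy after fixation in 4% formaldehyde and Hoechst 33342 staining (10 μg/mL), against an untreated control.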

SK-OV-3 [4] = test: Induction of apoptosis in human SKOV3 cells assessed as morphological changes at 5 ug/mL after 24 hrs by immunostaining; assay type: functional, cell-based; procedure, shortened: as §2
HT-29 [5] = test: Antitumor activity against human HT-29 cells xenografted in athymic BALB/c nude mouse at 150 mg/kg, ip for 10 days measured after 30 days relative to placebo control; assay type: functional; conditions: route intraperitoneal
Procedure, shortened: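 Female athymic BALB/c nude mice (35-40 days old, 18-22 g). HT-29 tumours first grown from 1 × 10^7 cells injected s.c. in the axillary fossa, then excised and transplanted. Treatment started at 100-300 mm3. Groups of n=6 were dosed i.p. daily in 400 μL: saline for 10 days, 5 mg/kg for 2 days, or 75/150 mg/kg for 10 days. Caliper volume was V=1/2·a·b². Values are relative to start volume, compared with placebo by Student's t test, and mice were killed on day 30.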

Bel-7402 = test: Cytotoxicity against human Bel7402 cells after 48 hrs by MTT assay; assay type: functional, cell-based; conditions: Bel-7402, 48 h
HeLa = test: Cytotoxicity against p53-deficient human HeLa cells after 48 hrs by SRB assay; assay type: functional, cell-based
Procedure, shortened: (§3)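 Cell lines came from CCRC, Taiwan. Cells were seeded at about 5 × 10^3 per well and left overnight. They were then given serum-free medium containing 0-10 μM compound (0.08-10 μM serial dilutions) for 48 h at 37 °C. Cells were fixed with TCA (10% final), stained with SRB (0.4% final), and the dye was dissolved in 10 mM Tris with A515 read. IC50 was taken from a fitted log concentration-response curve.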

AGS = test: Cytotoxicity against human AGS cells expressing wild type p53 after 48 hrs by SRB assay; assay type: functional, cell-based; procedure, shortened: as §3
HT-29 [6] = test: Cytotoxicity against human HT-29 cells assessed as inhibition of anchorage-dependent colony formation at 5 uM after 14 days; assay type: functional, cell-based
Procedure, shortened: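 HT-29 cells were plated at 500 per well and allowed to attach for 24 h. They were then exposed continuously to compound or DMSO for 14 days, with medium replaced every 72 h. Colonies were fixed in 1% formaldehyde/PBS and stained with 0.1% crystal violet.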

SK-OV-3 [7] = test: Cytotoxicity against human SKOV3 cells after 48 hrs by MTT assay; assay type: functional, cell-based; conditions: SK-OV-3, 48 h
Procedure, shortened: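 Cells were seeded at about 5 × 10^3 per well, then given serum-free medium containing 0-10 μM test compound for 48 h at 37 °C. MTT was added at 0.5 mg/mL final for 4 h at 37 °C. Formazan was dissolved in DMSO and OD570 read. IC50 values (50% cell death) came from a fitted log concentration-response curve.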

CCn1cc(-c2nc3ccc([N+](=O)[O-])cc3o2)c(=O)c2cc(F)c(N3CCNC(C)C3)c(F)c21 (configuration not stated)
Activity (HT-29 [1]): 35.5%
Activity (HT-29 [2]): Active
Activity (SK-OV-3 [3]): Active
Activity (SK-OV-3 [4]): Active
Activity (HT-29 [5]): 65%
IC50 (Bel-7402): 200 nM
GI50 (HeLa): 1100 nM
IC50 (HeLa): 2400 nM
GI50 (AGS): 700 nM
IC50 (AGS): 3500 nM
Activity (HT-29 [6]): Active
IC50 (SK-OV-3 [7]): 0.55 µg/mL (≈ 1.17 µM)
